From ChEMBL document CHEMBL1126067, “Inhibitors of cholesterol biosynthesis. 6. trans-6-[2-(2-N-heteroaryl-3,5-disubstituted- pyrazol-4-yl)ethyl/ethenyl]tetrahydro-4-hydroxy-2H-pyran-2-ones” (J Med Chem, 1992)

Legend:
Canis familiaris [1] = test: Hypocholesterolemic activity in Cholestyramine-primed Beagle dogs at dose of 0.1 mg/kg four weeks after.; format: functional, Canis lupus familiaris
How it was run: (§1)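 Beagle dogs pretreated with cholestyramine resin, then given resin plus inhibitor. Plasma cholesterol read after 2 and 4 weeks of drug treatment. Values are mean percent change from pretreatment values within the same group; significance versus untreated controls at p < 0.05.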

Canis familiaris [2] = test: Hypocholesterolemic activity in Cholestyramine-primed Beagle dogs at dose of 0.1 mg/kg two weeks after.; format: functional, Canis lupus familiaris; how it was run: as §1
Canis familiaris [3] = test: Hypocholesterolemic activity in Cholestyramine-primed Beagle dogs at dose of 0.3 mg/kg four weeks after.; format: functional, Canis lupus familiaris; how it was run: as §1
Canis familiaris [4] = test: Hypocholesterolemic activity in Cholestyramine-primed Beagle dogs at dose of 0.3 mg/kg two weeks after.; format: functional, Canis lupus familiaris; how it was run: as §1
Canis familiaris [5] = test: Hypocholesterolemic activity in Cholestyramine-primed Beagle dogs at dose of 1.0 mg/kg four weeks after.; format: functional, Canis lupus familiaris; how it was run: as §1
Canis familiaris [6] = test: Hypocholesterolemic activity in Cholestyramine-primed Beagle dogs at dose of 1.0 mg/kg two weeks after.; format: functional, Canis lupus familiaris; how it was run: as §1
Rattus norvegicus [7] = test: The compound was tested in vivo for the inhibition of cholesterol biosynthesis in chow-fed rats at 1.0 mg/kg.; format: functional
How it was run: (§2)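 Acute in vivo cholesterol synthesis (AICS) in normal chow-fed rats. Compounds dosed in DMA/PEG solution, 1.0 mg/kg po unless stated otherwise. Synthesis measured as incorporation of [1-14C]acetate into plasma sterols.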

[8] = target: T1, 3-hydroxy-3-methylglutaryl-coenzyme A reductase (Rattus norvegicus) (UniProt P51639); test: Tested in vivo for the inhibition of cholesterol biosynthesis in chow-fed rats at 1.0 mg/kg.; format: functional, organism-based; parameters: dose 1 mg/kg; how it was run: as §2
T1 sequence (whole entry): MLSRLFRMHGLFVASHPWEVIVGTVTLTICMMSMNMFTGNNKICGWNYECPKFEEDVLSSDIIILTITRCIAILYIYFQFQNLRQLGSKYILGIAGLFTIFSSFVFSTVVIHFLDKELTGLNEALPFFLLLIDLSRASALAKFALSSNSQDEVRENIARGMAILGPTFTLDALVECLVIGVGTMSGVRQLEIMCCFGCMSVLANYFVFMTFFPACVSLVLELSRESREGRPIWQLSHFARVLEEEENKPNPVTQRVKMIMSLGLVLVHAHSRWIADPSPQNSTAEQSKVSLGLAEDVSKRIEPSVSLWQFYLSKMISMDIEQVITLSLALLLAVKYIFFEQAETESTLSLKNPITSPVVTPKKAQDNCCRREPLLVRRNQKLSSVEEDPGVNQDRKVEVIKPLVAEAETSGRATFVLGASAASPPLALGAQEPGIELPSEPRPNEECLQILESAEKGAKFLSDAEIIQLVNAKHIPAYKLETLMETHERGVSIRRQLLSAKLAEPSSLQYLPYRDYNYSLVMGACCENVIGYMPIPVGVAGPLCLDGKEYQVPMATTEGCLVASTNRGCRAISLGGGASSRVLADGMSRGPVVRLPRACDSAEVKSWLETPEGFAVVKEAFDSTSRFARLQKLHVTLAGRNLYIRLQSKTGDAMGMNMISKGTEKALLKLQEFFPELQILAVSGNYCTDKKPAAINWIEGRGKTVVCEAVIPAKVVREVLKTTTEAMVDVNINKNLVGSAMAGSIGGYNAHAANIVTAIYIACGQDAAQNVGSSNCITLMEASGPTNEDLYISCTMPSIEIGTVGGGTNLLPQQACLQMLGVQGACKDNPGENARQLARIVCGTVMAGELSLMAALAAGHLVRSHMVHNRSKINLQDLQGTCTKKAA

Rattus norvegicus [9] = test: The compound was tested in vivo for the inhibition of cholesterol biosynthesis in chow-fed rats.; format: functional; how it was run: as §2
Rattus norvegicus [10] = test: The compound in lactone form was tested in vivo for the inhibition of cholesterol biosynthesis in chow-fed rats at 1.0 mg/kg.; format: functional; how it was run: as §2
Rattus norvegicus [11] = test: The compound form was tested in vivo for the inhibition of cholesterol biosynthesis in chow-fed rats at 1.0 mg/kg; not determined; format: functional; how it was run: as §2
Rattus norvegicus [12] = test: The compound was tested in vivo for the inhibition of cholesterol biosynthesis in chow-fed rats at 1.0 mg/kg; format: functional; how it was run: as §2

| SMILES | inhibition [8] | also measured |
| --- | --- | --- |
| CC[C@H](C)C(=O)O[C@H]1C[C@@H](C)C=C2C=C[C@H](C)[C@H](CC[C@@H]3C[C@@H](O)CC(=O)O3)[C@H]21 [LOVASTATIN] |  | Change (Canis familiaris [1]): -1%; Change (Canis familiaris [2]): -7%; Change (Canis familiaris [3]): -2%; Change (Canis familiaris [4]): -10%; Change (Canis familiaris [5]): -17%; Change (Canis familiaris [6]): -25%; inhibition in vivo at 1 mg/kg (Rattus norvegicus [7]): 64% |
| CC(C)c1nn(-c2nc3ccccc3s2)c(-c2ccc(F)cc2)c1/C=C/[C@@H](O)C[C@@H](O)CC(=O)O | 51% |  |
| O=C1C[C@H](O)C[C@@H](/C=C/c2c(C(F)(F)F)nn(-c3ccccn3)c2-c2ccc(F)cc2)O1 | 60% |  |
| CC(C)c1nn(-c2ccccc2)c(-c2ccc(F)cc2)c1/C=C/[C@@H](O)C[C@@H](O)CC(=O)O | 94% |  |
| CC(C)c1nn(-c2nc3ccccc3s2)c(-c2ccc(F)cc2)c1/C=C/[C@@H]1C[C@@H](O)CC(=O)O1 | 30% |  |
| CC(C)c1nn(-c2ccc3ccccc3n2)c(-c2ccc(F)cc2)c1/C=C/[C@@H](O)C[C@@H](O)CC(=O)O | 69% |  |
| CC(C)c1nn(-c2ccc3ccccc3n2)c(-c2ccc(F)cc2)c1/C=C/[C@@H]1C[C@@H](O)CC(=O)O1 | 75% |  |
| CC(C)c1nn(-c2cnccn2)c(-c2ccc(F)cc2)c1/C=C/[C@@H](O)C[C@@H](O)CC(=O)[O-].[Na+] | 75% | Inhibition (Rattus norvegicus [9]): 91% |
| CC(C)c1nn(-c2cnccn2)c(-c2ccc(F)cc2)c1/C=C/[C@@H]1C[C@@H](O)CC(=O)O1 (stereo in doubt; 10b) | 80% |  |
| CC(C)c1nn(-c2ccccn2)c(-c2ccc(F)cc2)c1/C=C/[C@@H](O)C[C@@H](O)CC(=O)O | 98% | inhibition in vivo at 1 mg/kg (Rattus norvegicus [10]): 85% |
| CC(C)c1nn(-c2ccccn2)c(-c2ccc(F)cc2)c1/C=C/[C@@H]1C[C@@H](O)CC(=O)O1 (stereo in doubt; 20a) [listing 1 of 2 here] |  | Change (Canis familiaris [1]): -16%; Change (Canis familiaris [2]): -20%; Change (Canis familiaris [3]): -32%; Change (Canis familiaris [4]): -31%; Change (Canis familiaris [5]): -50%; Change (Canis familiaris [6]): -44% |
| CC[C@H](C)C(=O)O[C@H]1C[C@H](O)C=C2C=C[C@H](C)[C@H](CC[C@@H](O)C[C@@H](O)CC(=O)O)[C@H]21 [PRAVASTATIN] | 48% | inhibition in vivo at 1 mg/kg (Rattus norvegicus [11]): 48% |
| CC(C)c1nn(-c2ccccn2)c(-c2ccc(F)cc2)c1CCC1C[C@@H](O)CC(=O)O1 (some centres undefined) | 58% |  |
| CC(C)c1nn(-c2ccccc2)c(-c2ccc(F)cc2)c1CCC(O)C[C@@H](O)CC(=O)O (some centres undefined) | 72% |  |
| CC(C)c1nn(-c2ccccn2)c(-c2ccc(F)cc2)c1CCC(O)C[C@@H](O)CC(=O)O (some centres undefined) | 68% |  |
| CC(C)c1nn(-c2ccccn2)c(-c2ccc(F)cc2)c1/C=C/[C@@H]1C[C@@H](O)CC(=O)O1 (stereo in doubt; 10a) | 83% |  |
| CC(C)c1nn(-c2ccccc2)c(-c2ccc(F)cc2)c1CCC1C[C@@H](O)CC(=O)O1 (some centres undefined) |  | inhibition in vivo at 1 mg/kg (Rattus norvegicus [12]): 54% |
| CC(C)c1nn(-c2cnccn2)c(-c2ccc(F)cc2)c1/C=C/[C@@H]1C[C@@H](O)CC(=O)O1 (stereo in doubt; 20b) | 92% |  |
| CC(C)c1nn(-c2ccccn2)c(-c2ccc(F)cc2)c1/C=C/[C@@H]1C[C@@H](O)CC(=O)O1 (stereo in doubt; 20a) [listing 2 of 2 here] | 93% |  |
| O=C(O)C[C@H](O)C[C@H](O)/C=C/c1c(C(F)(F)F)nn(-c2ccccn2)c1-c1ccc(F)cc1 | 81% |  |
